Measurements taken from ChEMBL document CHEMBL4396903, “Chain-Shortened Myostatin Inhibitory Peptides Improve Grip Strength in Mice” (ACS Med Chem Lett, 2019).
Calls of active or inactive are those of the source. The calls are words filed in the database; no cut-off is given here. Square brackets hold non-standard residues; d marks the D form. Peptide text beside a SMILES is read from it. * marks the point of attachment. Acetyl(2-naphthyloxy) = O=C(COc1ccc2ccccc2c1)*; Chg = N[C@H](C(=O)O)C1CCCCC1

Tests used:
Mus musculus [1] = test: In vivo induction of muscular hypertrophy in mdx mouse assessed as increase in weight of TA muscles at 30 nmol, im administered on 0 and 14 day and measured on day 42 by relative to control; assay type: functional
Mus musculus [2] = test: In vivo induction of muscular hypertrophy in mdx mouse assessed as hind limb strength at 30 nmol, im administered on 0 and 14 day and measured on day 42 by grip strength meter method (reference value: 4.41 +/- 0.31 Kg); assay type: functional
Mus musculus [3] = test: In vivo induction of muscular hypertrophy in mdx mouse assessed as increase in muscle function at 30 nmol, im administered on 0 and 14 day and measured on day 42 by grip strength meter method relative to control; assay type: functional
[4] = target: Growth/differentiation factor 8 (Homo sapiens) (UniProt O14793); test: Inhibition of myostatin (unknown origin) expressed in HEK293 cells at 0.3 uM incubated for 4 hrs by dual luciferase reporter gene assay; assay type: cell-based
How it was run: (§1)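 Luciferase reporter assay of myostatin inhibition in HEK293 cells. Peptides were prepared as 3 mM DMSO stocks, then tested at a single final concentration (10, 3 or 0.3 μM). Results are given as mean ± SD (n = 3).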

Mus musculus [5] = test: In vivo induction of muscular hypertrophy in im dosed C57BL/6 mouse assessed as increase in gastrocnemius muscle fiber size administered on 0 and 14 day and measured on day 42 by hematoxylin and eosin staining based assay; assay type: functional, organism-based
[6] = target: Growth/differentiation factor 8 (Homo sapiens) (UniProt O14793); test: Inhibition of myostatin (unknown origin) expressed in HEK293 cells at 10 uM incubated for 4 hrs by dual luciferase reporter gene assay; assay type: cell-based; how it was run: as §1
Mus musculus [7] = test: In vivo induction of muscular hypertrophy in im dosed mdx mouse assessed as increase in gastrocnemius muscle fiber size administered on 0 and 14 day and measured on day 42 by hematoxylin and eosin staining based assay; assay type: functional, organism-based
How it was run: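 Male mdx mice aged 5 weeks received intramuscular injections, with saline-injected controls. Gastrocnemius fiber size was assessed histologically by hematoxylin and eosin staining.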

Chain of Growth/differentiation factor 8 (Homo sapiens) (O14793 267-375 limits assumed): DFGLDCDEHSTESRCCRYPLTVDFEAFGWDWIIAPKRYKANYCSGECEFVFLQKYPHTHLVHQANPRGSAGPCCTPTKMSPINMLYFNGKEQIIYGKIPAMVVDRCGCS

Compound | inhibition [4] | inhibition [6] | other results
CC[C@H](C)[C@H](NC(=O)[C@H](CCC(N)=O)NC(=O)[C@@H](NC(=O)[C@H](CCCCN)NC(=O)[C@@H](NC(=O)[C@@H](Cc1c[nH]c2ccccc12)NC(=O)[C@H](CCCNC(=N)N)NC(=O)[C@@H](NC(=O)[C@H](Cc1ccc(O)cc1)NC(=O)[C@@H](N)Cc1c[nH]c2ccccc12)[C@@H](C)CC)[C@@H](C)CC)C1CCCCC1)C(=O)N[C@@H](Cc1c[nH]c2ccccc12)C(=O)N[C@@H](CO)C(=O)N[C@@H](CCCCN)C(=O)N[C@H](C(=O)N[C@@H](CCCNC(=N)N)C(=O)N[C@@H](CC(C)C)C(N)=O)C1CCCCC1 |  |  | Activity (Mus musculus [1]): 114%; Activity (Mus musculus [2]): 5.92 kg/kg; Activity (Mus musculus [3]): 130%
CC[C@H](C)[C@H](NC(=O)[C@H](CCC(N)=O)NC(=O)[C@@H](NC(=O)[C@H](CCCCN)NC(=O)[C@@H](NC(=O)[C@H](Cc1c[nH]c2ccccc12)NC(=O)[C@H](CCCNC(=N)N)NC(=O)[C@@H](NC(=O)[C@H](Cc1ccc(O)cc1)NC(=O)[C@@H](N)Cc1c[nH]c2ccccc12)[C@@H](C)CC)[C@@H](C)CC)C1CCCCC1)C(=O)N[C@@H](Cc1c[nH]c2ccccc12)C(=O)N[C@@H](CO)C(=O)N[C@@H](CCCCN)C(=O)N[C@H](C(=O)N[C@@H](CCCNC(=N)N)C(=O)N[C@@H](CC(C)C)C(N)=O)C1CCCCC1 | Active |  | 
CC[C@H](C)[C@H](NC(=O)[C@H](CCC(N)=O)NC(=O)[C@@H](NC(=O)[C@H](CCCCN)NC(=O)[C@@H](NC(=O)[C@H](Cc1c[nH]c2ccccc12)NC(=O)[C@H](CCCNC(=N)N)NC(=O)[C@@H](NC(=O)[C@H](Cc1ccc(O)cc1)NC(=O)[C@@H](N)Cc1c[nH]c2ccccc12)[C@@H](C)CC)[C@@H](C)CC)[C@@H](C)CC)C(=O)N[C@@H](Cc1c[nH]c2ccccc12)C(=O)N[C@@H](CO)C(=O)N[C@@H](CCCCN)C(=O)N[C@H](C(=O)N[C@@H](CCCNC(=N)N)C(=O)N[C@@H](CC(C)C)C(N)=O)C1CCCCC1 (H-WYIRWIKIQIWSK[Chg]RL-NH2) | Active |  | 
CC[C@H](C)[C@H](NC(=O)[C@H](CCC(N)=O)NC(=O)[C@@H](NC(=O)[C@H](CCCCN)NC(=O)[C@@H](NC(=O)[C@H](Cc1c[nH]c2ccccc12)NC(=O)[C@H](CCCNC(=N)N)NC(=O)[C@@H](NC(=O)[C@H](Cc1ccc(O)cc1)NC(=O)[C@@H](N)Cc1c[nH]c2ccccc12)[C@@H](C)CC)[C@@H](C)CC)C1CCCCC1)C(=O)N[C@@H](Cc1c[nH]c2ccccc12)C(=O)N[C@@H](CO)C(=O)N[C@@H](CCCCN)C(=O)N[C@@H](CC(C)C)C(=O)N[C@@H](CCCNC(=N)N)C(=O)N[C@@H](CC(C)C)C(N)=O (H-WYIRWIK[Chg]QIWSKLRL-NH2) | Active |  | 
CC[C@H](C)[C@H](NC(=O)[C@H](CCCNC(=N)N)NC(=O)[C@H](CO)NC(=O)[C@H](Cc1ccc(O)cc1)NC(=O)[C@H](CCCNC(=N)N)NC(=O)[C@@H](NC(=O)[C@H](CC(N)=O)NC(=O)[C@H](CCC(N)=O)NC(=O)[C@H](CCCNC(=N)N)NC(=O)COc1ccc2ccccc2c1)[C@@H](C)O)C(=O)N[C@@H](CCC(=O)O)C(=O)N[C@@H](Cc1c[nH]c2ccccc12)C(=O)N[C@H](C(=O)N[C@@H](CCCCN)C(=O)N[C@H](C(=O)N[C@@H](CCC(N)=O)C(=O)N[C@H](C(=O)N[C@H](C(=O)N[C@@H](CO)C(=O)N[C@@H](CCCCN)C(=O)N[C@@H](CC(C)C)C(=O)N[C@@H](CCCNC(=N)N)C(=O)N[C@@H](CC(C)C)C(N)=O)[C@@H](C)CC)[C@@H](C)CC)[C@@H](C)CC)[C@@H](C)CC ({Acetyl(2-naphthyloxy)}-RQNTRYSRIEWIKIQIISKLRL-NH2) |  |  | Activity (Mus musculus [5]): Active
H-SRIEAIKIQILSKLRL-NH2 |  | inactive | 
H-SRIEWIKIQIISKLRL-NH2 |  | Active | 
H-SRIEWIKIQIWSKLRL-NH2 |  | Active | 
H-WYFRWIKIQIWSKLRL-NH2 | Active |  | 
H-WYIEAIKIQILSKLRL-NH2 |  | Active | 
H-WYIRWIKIQFWSKLRL-NH2 | Active |  | 
H-WYIRWIKIQIWSKLRL-NH2 | Active |  | Activity (Mus musculus [7]): Active; Activity (Mus musculus [5]): Active
